Experimental data: ChEMBL document CHEMBL4024754, “Development of Potent, Protease-Resistant Agonists of the Parathyroid Hormone Receptor with Broad β Residue Distribution” (J Med Chem, 2017)
Activity calls are given as the source filed them. No cut-off for these calls is given here. Numbered stars: 1 amine (or outer) side, 2 acyl side, 3 side chain; on linkers, the order of the positions; unused ones are H or OH. Square brackets hold non-standard residues; d marks the D form. Peptide text beside a SMILES is read from it. * marks the point of attachment. NH(1S,2S-2-CONH2-cPent) = NC(=O)[C@H]1CCC[C@@H]1N*; ACPC(1S,2S) = N[C@H]1CCC[C@@H]1C(=O)*; X1 = O=C([C@H]1CCC[C@@H]1N[*:1])[*:2]; X2 = O=C([C@H]1CNC[C@@H]1N[*:1])[*:2]; Aib = CC(C)(N)C(=O)O

Tests used:
[1] = biological target: T1, Parathyroid hormone/parathyroid hormone-related peptide receptor (Homo sapiens, UniProt Q03431); test: Agonist activity at human PTH1 receptor expressed in human GP2.3 cells assessed as induction of cAMP after 12 to 20 mins by luciferase reporter gene assay; type: functional, cell-based; conditions: read-out: EC50
T1 sequence (Q03431 whole entry): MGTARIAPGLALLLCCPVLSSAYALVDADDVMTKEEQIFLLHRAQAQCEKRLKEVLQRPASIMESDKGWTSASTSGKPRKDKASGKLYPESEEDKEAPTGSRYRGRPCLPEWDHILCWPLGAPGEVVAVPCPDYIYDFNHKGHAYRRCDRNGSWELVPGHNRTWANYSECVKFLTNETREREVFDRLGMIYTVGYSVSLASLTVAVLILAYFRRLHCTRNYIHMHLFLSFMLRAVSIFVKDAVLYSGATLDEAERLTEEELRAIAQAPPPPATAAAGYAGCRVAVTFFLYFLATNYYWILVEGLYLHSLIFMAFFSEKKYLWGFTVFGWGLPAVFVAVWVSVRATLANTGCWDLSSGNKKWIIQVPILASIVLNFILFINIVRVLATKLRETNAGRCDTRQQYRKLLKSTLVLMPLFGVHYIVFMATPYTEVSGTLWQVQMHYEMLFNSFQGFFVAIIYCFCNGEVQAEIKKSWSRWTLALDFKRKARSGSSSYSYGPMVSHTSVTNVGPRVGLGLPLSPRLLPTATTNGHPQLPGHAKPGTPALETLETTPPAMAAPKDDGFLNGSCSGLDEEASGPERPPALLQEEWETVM

[2] = biological target: T2, Parathyroid hormone/parathyroid hormone-related peptide receptor (Homo sapiens) (UniProt Q03431); test: Agonist activity at human PTH1 receptor expressed in human GP2.3 cells assessed as induction of cAMP after 12 to 20 mins by luciferase reporter gene assay relative to PTH(1 to 34 residues)-NH2; type: functional, cell-based
T2 sequence (whole entry): T1 sequence (Q03431 whole entry)

[3] = biological target: T2, Parathyroid hormone/parathyroid hormone-related peptide receptor (Homo sapiens); test: Displacement of [125I]-PTH(1 to 34 residues) from R0 state of human PTHR1 expressed in African green monkey COS7 cell membranes incubated for >1 hr in presence of GTPgammaS by gamma radiation method
[4] = biological target: T2, Parathyroid hormone/parathyroid hormone-related peptide receptor (Homo sapiens); test: Agonist activity at extracellular domain truncate human PTH1 receptor expressed in GD5 cells assessed as induction of cAMP after 12 to 20 mins by luciferase reporter gene assay; type: functional, cell-based
Outline: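 HEK293-derived lines stably expressing Glosensor cAMP reporter plus full-length human PTHR1 (GP2.3) or ECD-truncated PTHR1 (GD5). Confluent monolayers preincubated at room temperature in CO2-independent medium with 0.5 mM D-luciferin until baseline stable (30 min), then varied agonist concentrations added. Maximal luminescence (12−20 min) used for sigmoidal variable-slope fits.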

[5] = biological target: T2, Parathyroid hormone/parathyroid hormone-related peptide receptor (Homo sapiens); test: Agonist activity at human PTH1 receptor expressed in human GP2.3 cells assessed as induction of cAMP at 0.1 to 100 nM preincubated with protease activity quenched SGF up to 4 hrs followed by compound transfer to GP2.3 cells by luciferase reporter gene assay; type: functional, cell-based
Outline: (§1)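 Control samples: simulated gastric fluid neutralized with 10× PBS, or intestinal fluid mixed with acetonitrile/TFA quench solution, before adding peptide. Gastric controls held up to 4 h. Then diluted and tested on luciferin-loaded GP2.3 cells at 100−0.1 nM final, alongside freshly prepared peptide.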

[6] = biological target: T2, Parathyroid hormone/parathyroid hormone-related peptide receptor (Homo sapiens); test: Agonist activity at human PTH1 receptor expressed in human GP2.3 cells assessed as induction of cAMP at 0.1 to 100 nM preincubated with protease activity quenched SIF followed by compound transfer to GP2.3 cells by luciferase reporter gene assay; type: functional, cell-based; outline: as §1

Compound: CC[C@H](C)[C@H](NC(=O)[C@H](CC(C)C)NC(=O)[C@H]1CNC[C@@H]1NC(=O)[C@H](Cc1cnc[nH]1)NC(=O)[C@H](CC(C)C)NC(=O)[C@H](Cc1ccccc1)NC(=O)[C@H]1CNC[C@@H]1NC(=O)[C@H](CCCNC(=N)N)NC(=O)[C@H](CCCNC(=N)N)NC(=O)[C@H](CCCNC(=N)N)NC(=O)[C@H]1CCC[C@@H]1NC(=O)[C@H](CC(=O)O)NC(=O)[C@H](CCC(N)=O)NC(=O)[C@@H](NC(=O)[C@H]1CCC[C@@H]1NC(=O)[C@H](CCCCN)NC(=O)CNC(=O)[C@H](CCCCN)NC(=O)[C@H](CC(=O)O)NC(=O)[C@H](Cc1cnc[nH]1)NC(=O)[C@H](CC(C)C)NC(=O)[C@H]1CCC[C@@H]1NC(=O)[C@H](CCC(N)=O)NC(=O)[C@H]1CCC[C@@H]1NC(=O)[C@H](CCC(=O)O)NC(=O)[C@H](CO)NC(=O)[C@@H](NC(=O)[C@H]1CCC[C@@H]1N)C(C)C)[C@@H](C)CC)C(=O)N[C@@H](C)C(=O)N[C@H]1CCC[C@@H]1C(=O)N[C@H](C(=O)N[C@@H](Cc1cnc[nH]1)C(=O)N[C@H](C(=O)N[C@H]1CCC[C@@H]1C(N)=O)[C@@H](C)O)[C@@H](C)CC ({ACPC(1S,2S)}-VSE[X1]Q[X1]LHDKGK[X1]IQD[X1]RRR[X2]FLH[X2]LIA[X1]IHT-{NH(1S,2S-2-CONH2-cPent)})
- EC50 [1]: 0.51 nM
- fold change (FC) [2]: 7.4
- inhibition [3]: Active

Compound: CC[C@H](C)[C@H](NC(=O)[C@H]1CCC[C@@H]1NC(=O)[C@H](CCCCN)NC(=O)CNC(=O)[C@H](CCCCN)NC(=O)[C@H](CC(=O)O)NC(=O)[C@H](Cc1cnc[nH]1)NC(=O)[C@H](CC(C)C)NC(=O)[C@H]1CCC[C@@H]1NC(=O)[C@H](CCC(N)=O)NC(=O)[C@H]1CCC[C@@H]1NC(=O)[C@H](CCC(=O)O)NC(=O)[C@H](CO)NC(=O)[C@@H](NC(=O)[C@H]1CCC[C@@H]1N)C(C)C)C(=O)N[C@@H](CCC(N)=O)C(=O)N[C@@H](CC(=O)O)C(=O)N[C@H]1CCC[C@@H]1C(=O)N[C@@H](CCCNC(=N)N)C(=O)N[C@@H](CCCNC(=N)N)C(=O)N[C@@H](CCCNC(=N)N)C(=O)N[C@H]1CNC[C@@H]1C(=O)N[C@@H](CC(C)C)C(=O)N[C@@H](CC(C)C)C(=O)N[C@@H](CCC(=O)O)C(=O)N[C@H]1CNC[C@@H]1C(=O)N[C@@H](CC(C)C)C(=O)N[C@@H](CC(C)C)C(=O)NC(C)(C)C(=O)N[C@H]1CCC[C@@H]1C(=O)N[C@@H](CC(C)C)C(=O)N[C@@H](Cc1cnc[nH]1)C(=O)N[C@H](C(=O)N[C@H]1CCC[C@@H]1C(N)=O)[C@@H](C)O ({ACPC(1S,2S)}-VSE[X1]Q[X1]LHDKGK[X1]IQD[X1]RRR[X2]LLE[X2]LL[Aib][X1]LHT-{NH(1S,2S-2-CONH2-cPent)})
- EC50 [1]: 0.36 nM
- fold change (FC) [2]: 5.3
- inhibition [3]: Active

Compound: CC[C@H](C)[C@H](NC(=O)[C@H](CCC(=O)O)NC(=O)[C@H]1CCC[C@@H]1NC(=O)[C@@H](NC(=O)[C@@H](N)CO)C(C)C)C(=O)N[C@@H](CCC(N)=O)C(=O)N[C@@H](CC(C)C)C(=O)N[C@@H](CCSC)C(=O)N[C@@H](Cc1cnc[nH]1)C(=O)N[C@@H](CC(N)=O)C(=O)N[C@@H](CC(C)C)C(=O)NCC(=O)N[C@@H](CCCCN)C(=O)N[C@@H](Cc1cnc[nH]1)C(=O)N[C@@H](CC(C)C)C(=O)N[C@@H](CC(N)=O)C(=O)N[C@@H](CO)C(=O)N[C@@H](CCSC)C(=O)N[C@@H](CCC(=O)O)C(=O)N[C@@H](CCCNC(=N)N)C(=O)N[C@H](C(=O)N[C@@H](CCC(=O)O)C(=O)N[C@@H](Cc1c[nH]c2ccccc12)C(=O)N[C@@H](CC(C)C)C(=O)N[C@@H](CCCNC(=N)N)C(=O)N[C@@H](CCCCN)C(=O)N[C@@H](CCCCN)C(=O)N[C@@H](CC(C)C)C(=O)N[C@@H](CCC(N)=O)C(=O)N[C@@H](CC(=O)O)C(=O)N[C@H](C(=O)N[C@@H](Cc1cnc[nH]1)C(=O)N[C@@H](CC(N)=O)C(=O)N[C@@H](Cc1ccccc1)C(N)=O)C(C)C)C(C)C
- EC50 [1]: 11.5 nM
- fold change (FC) [2]: 126
- Activity [4]: Active

Compound: CC[C@H](C)[C@H](NC(=O)[C@H](CCC(=O)O)NC(=O)[C@H](CO)NC(=O)[C@@H](NC(=O)[C@@H](N)CO)C(C)C)C(=O)N[C@H]1CCC[C@@H]1C(=O)N[C@@H](CC(C)C)C(=O)N[C@@H](CCSC)C(=O)N[C@@H](Cc1cnc[nH]1)C(=O)N[C@@H](CC(N)=O)C(=O)N[C@@H](CC(C)C)C(=O)NCC(=O)N[C@@H](CCCCN)C(=O)N[C@@H](Cc1cnc[nH]1)C(=O)N[C@@H](CC(C)C)C(=O)N[C@@H](CC(N)=O)C(=O)N[C@@H](CO)C(=O)N[C@@H](CCSC)C(=O)N[C@@H](CCC(=O)O)C(=O)N[C@@H](CCCNC(=N)N)C(=O)N[C@H](C(=O)N[C@@H](CCC(=O)O)C(=O)N[C@@H](Cc1c[nH]c2ccccc12)C(=O)N[C@@H](CC(C)C)C(=O)N[C@@H](CCCNC(=N)N)C(=O)N[C@@H](CCCCN)C(=O)N[C@@H](CCCCN)C(=O)N[C@@H](CC(C)C)C(=O)N[C@@H](CCC(N)=O)C(=O)N[C@@H](CC(=O)O)C(=O)N[C@H](C(=O)N[C@@H](Cc1cnc[nH]1)C(=O)N[C@@H](CC(N)=O)C(=O)N[C@@H](Cc1ccccc1)C(N)=O)C(C)C)C(C)C
- EC50 [1]: 0.34 nM
- fold change (FC) [2]: 3.7
- Activity [4]: Active

Compound: CSCC[C@H](NC(=O)[C@H](CO)NC(=O)[C@H](CC(N)=O)NC(=O)[C@H](CC(C)C)NC(=O)[C@H](Cc1cnc[nH]1)NC(=O)[C@H](CCCCN)NC(=O)CNC(=O)[C@H](CC(C)C)NC(=O)[C@H](CC(N)=O)NC(=O)[C@H](Cc1cnc[nH]1)NC(=O)[C@H](CCSC)NC(=O)[C@H](CC(C)C)NC(=O)[C@H](CCC(N)=O)NC(=O)[C@H]1CCC[C@@H]1NC(=O)[C@H](CCC(=O)O)NC(=O)[C@H](CO)NC(=O)[C@@H](NC(=O)[C@@H](N)CO)C(C)C)C(=O)N[C@@H](CCC(=O)O)C(=O)N[C@@H](CCCNC(=N)N)C(=O)N[C@H](C(=O)N[C@@H](CCC(=O)O)C(=O)N[C@@H](Cc1c[nH]c2ccccc12)C(=O)N[C@@H](CC(C)C)C(=O)N[C@@H](CCCNC(=N)N)C(=O)N[C@@H](CCCCN)C(=O)N[C@@H](CCCCN)C(=O)N[C@@H](CC(C)C)C(=O)N[C@@H](CCC(N)=O)C(=O)N[C@@H](CC(=O)O)C(=O)N[C@H](C(=O)N[C@@H](Cc1cnc[nH]1)C(=O)N[C@@H](CC(N)=O)C(=O)N[C@@H](Cc1ccccc1)C(N)=O)C(C)C)C(C)C
- EC50 [1]: 0.17 nM
- fold change (FC) [2]: 1.9
- Activity [4]: Active

Compound: CC[C@H](C)[C@H](NC(=O)[C@H](CCC(=O)O)NC(=O)[C@H](CO)NC(=O)[C@@H](NC(=O)[C@H]1CCC[C@@H]1N)C(C)C)C(=O)N[C@@H](CCC(N)=O)C(=O)N[C@H]1CCC[C@@H]1C(=O)N[C@@H](CCSC)C(=O)N[C@@H](Cc1cnc[nH]1)C(=O)N[C@@H](CC(N)=O)C(=O)N[C@@H](CC(C)C)C(=O)NCC(=O)N[C@@H](CCCCN)C(=O)N[C@H]1CCC[C@@H]1C(=O)N[C@@H](CC(C)C)C(=O)N[C@@H](CC(N)=O)C(=O)N[C@@H](CO)C(=O)N[C@H]1CCC[C@@H]1C(=O)N[C@@H](CCC(=O)O)C(=O)N[C@@H](CCCNC(=N)N)C(=O)N[C@H](C(=O)N[C@H]1CNC[C@@H]1C(=O)N[C@@H](Cc1c[nH]c2ccccc12)C(=O)N[C@@H](CC(C)C)C(=O)N[C@@H](CCCNC(=N)N)C(=O)N[C@H]1CNC[C@@H]1C(=O)N[C@@H](CCCCN)C(=O)N[C@@H](CC(C)C)C(=O)N[C@@H](CCC(N)=O)C(=O)N[C@H]1CCC[C@@H]1C(=O)N[C@H](C(=O)N[C@@H](Cc1cnc[nH]1)C(=O)N[C@@H](CC(N)=O)C(=O)N[C@H]1CCC[C@@H]1C(N)=O)C(C)C)C(C)C ({ACPC(1S,2S)}-VSEIQ[X1]MHNLGK[X1]LNS[X1]ERV[X2]WLR[X2]KLQ[X1]VHN-{NH(1S,2S-2-CONH2-cPent)})
- fold change (FC) [2]: 8.7
- Activity [5]: Active
- Activity [6]: Active
